In ChEMBL document CHEMBL3286260, “Guanidine-based α2-adrenoceptor ligands: Towards selective antagonist activity” (Eur J Med Chem, 2014):
pKi: −log10 of the molar value. Calls of active or inactive are those of the source. The calls are words filed in the database; no cut-off is given here.

Key:
[1] = target: T1, Alpha-2A adrenergic receptor (Homo sapiens, UniProt P08913); test: Displacement of [3H]RX821002 from alpha2-adrenergic receptor in prefrontal cortex of human brain after 30 mins by liquid scintillation spectrometric analysis; assay type: tissue-based
T1 sequence (P08913 whole entry): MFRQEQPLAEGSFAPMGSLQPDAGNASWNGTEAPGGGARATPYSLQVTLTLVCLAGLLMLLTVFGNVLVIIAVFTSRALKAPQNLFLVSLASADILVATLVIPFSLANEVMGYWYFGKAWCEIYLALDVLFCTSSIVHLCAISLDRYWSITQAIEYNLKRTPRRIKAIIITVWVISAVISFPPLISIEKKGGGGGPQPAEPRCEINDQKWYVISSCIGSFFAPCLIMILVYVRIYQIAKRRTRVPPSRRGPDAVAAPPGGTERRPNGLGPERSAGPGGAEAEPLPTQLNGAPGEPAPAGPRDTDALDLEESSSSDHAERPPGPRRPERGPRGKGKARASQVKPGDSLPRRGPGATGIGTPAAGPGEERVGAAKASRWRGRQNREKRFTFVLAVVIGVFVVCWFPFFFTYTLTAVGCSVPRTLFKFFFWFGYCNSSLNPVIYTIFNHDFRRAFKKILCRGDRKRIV

[2] = target: T2, Alpha-2A adrenergic receptor (Homo sapiens) (UniProt P08913); test: Antagonist activity at alpha2-adrenergic receptor in prefrontal cortex of human brain assessed as effect on [35S]GTPgammaS binding after 120 mins by liquid scintillation spectrometric analysis; assay type: functional, tissue-based
T2 sequence (whole entry): T1 sequence (P08913 whole entry)

[3] = target: T2, Alpha-2A adrenergic receptor (Homo sapiens); test: Antagonist activity at alpha2-adrenergic receptor in prefrontal cortex of human brain assessed as increase in UK14304 EC50 for [35S]GTPgammaS binding after 120 mins by liquid scintillation spectrometric analysis; assay type: functional, tissue-based
In short: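 Same [35S]GTPγS membrane assay (120 min, 30 °C, 0.5 nM radioligand, Mg/Na/GDP buffer pH 7.4). UK14304 concentration–response curves (10^-13 to 10^-4 M) run with or without test compound at 10^-5 M. Shift in agonist EC50 taken as the measure of antagonism. Bound label counted by liquid scintillation.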

With `CN(C)c1ccc(/N=C2/NCC(c3ccco3)N2)cc1` (centres undefined) the pKi [1] was 5.88.
In the case of `CCOc1ccc(NC(=N)N)cc1`, the pKi [1] was 6.85, the Activity [2] was “Active” and the Activity [3] was “Active”.
With `N=C(NCCO)Nc1ccc2c(c1)CCCC2` the pKi [1] was 5.76.
For `CN(C)c1ccc(/N=C(/N)NCc2ccco2)cc1`, the pKi [1] was 6.67, the Activity [2] was “Active” and the Activity [3] was “Active”.
For `CN(C)c1ccc(NC(=N)Nc2ccccc2)cc1`, the pKi [1] was 6.41, the Activity [2] was “Active” and the Activity [3] was “Active”.
With `CCCNC(=N)Nc1ccc(NCC)cc1` the pKi [1] was 5.08.
`c1coc(C2CN/C(=N/c3ccc4c(c3)OCO4)N2)c1` (centres undefined) showed a pKi [1] of 5.77.
`CCCNC(=N)Nc1ccc2c(c1)OCO2` was tested, and the pKi [1] was 4.82.
For `CCNc1ccc(/N=C(/N)NCc2ccco2)cc1`, the pKi [1] was 5.97 and the Activity [2] was “Active”.
In the case of `N=C(NCc1ccco1)Nc1ccc2c(c1)CCCC2`, the pKi [1] was 6.29 and the Activity [2] was “Active”.
`N=C(Nc1ccccc1)Nc1ccc2c(c1)CCCC2` was tested, and the pKi [1] was 6.58, the Activity [2] was “Active” and the Activity [3] was “Active”.
With `CCNc1ccc(NC(=N)Nc2ccccc2)cc1` the pKi [1] was 5.31.
In the case of `CCOc1ccc(N=C2NCCN2)cc1`, the pKi [1] was 7.10, the Activity [2] was “Active” and the Activity [3] was “Active”.
For `CN(C)c1ccc(NC(=N)NCCO)cc1`, the pKi [1] was 5.73 and the Activity [2] was “Active”.
For `CCOc1ccc(/N=C(/N)NCc2ccco2)cc1`, the pKi [1] was 5.83 and the Activity [2] was “Active”.
In the case of `CCOc1ccc(/N=C2/NCC(C)N2)cc1` (centres undefined), the pKi [1] was 4.85.
`N=C(NCCO)Nc1ccc2c(c1)OCO2` was tested, and the pKi [1] was 4.93 and the Activity [2] was “Active”.
For `COC1(C2=NCCN2)COc2ccccc2O1` (centres undefined), the pKi [1] was 8.72.
For `CCNc1ccc(/N=C2/NCC(C)N2)cc1` (centres undefined), the pKi [1] was 4.91.
In the case of `N=C(NCc1ccco1)Nc1ccc2c(c1)OCO2`, the pKi [1] was 5.82 and the Activity [2] was “Active”.
Compound `CC1CN/C(=N/c2ccc(N(C)C)cc2)N1` (centres undefined) has a pKi [1] of 5.48.
In the case of `CCCNC(=N)Nc1ccc(OCC)cc1`, the pKi [1] was 5.37 and the Activity [2] was “Active”.
For `CCNc1ccc(/N=C2/NCC(c3ccco3)N2)cc1` (centres undefined), the pKi [1] was 5.66.
`CCCNC(=N)Nc1ccc(N(C)C)cc1` was tested, and the pKi [1] was 5.95 and the Activity [2] was “Active”.
In the case of `CCCNC(=N)Nc1ccc2c(c1)CCCC2`, the pKi [1] was 6.17 and the Activity [2] was “Active”.
`CCNc1ccc(NC(=N)NCCO)cc1` showed a pKi [1] of 4.73.
In the case of `CCOc1ccc(NC(=N)Nc2ccccc2)cc1`, the pKi [1] was 5.65.
For `c1coc(C2CN/C(=N/c3ccc4c(c3)CCCC4)N2)c1` (centres undefined), the pKi [1] was 6.16 and the Activity [2] was “Active”.
In the case of `CC1CN/C(=N/c2ccc3c(c2)CCCC3)N1` (centres undefined), the pKi [1] was 6.00 and the Activity [2] was “Active”.
For `CCOc1ccc(/N=C2/NCC(c3ccco3)N2)cc1` (centres undefined), the pKi [1] was 5.58.
In the case of `CCOc1ccc(NC(=N)NCCO)cc1`, the pKi [1] was 4.72.
For `CC1CN/C(=N/c2ccc3c(c2)OCO3)N1` (centres undefined), the pKi [1] was 5.63.
In the case of `N=C(Nc1ccccc1)Nc1ccc2c(c1)OCO2`, the pKi [1] was 5.36.
